Measurements taken from ChEMBL document CHEMBL4340518, “Synthesis, structure-activity relationship and in vitro pharmacodynamics of A-ring modified caged xanthones in a preclinical model of inflammatory breast cancer” (Eur J Med Chem, 2019).
Activity calls are given as the source filed them. No cut-off for these calls is given here.

Tests used:
Breast carcinoma cell [1] = test: Potency index, ratio of IC50 for taxol to IC50 for test compound for cytotoxicity against patient derived inflammatory breast cancer cell spheroids assessed as increase in spheroid dissolution incubated for 24 hrs by propidium iodide/Acridine orange staining based dual-fluorescence viability assay; type: functional, Homo sapiens
Breast carcinoma cell [2] = test: Cytotoxicity against patient derived inflammatory breast cancer cell spheroids assessed as increase in spheroid dissolution incubated for 24 hrs by propidium iodide/Acridine orange staining based dual-fluorescence viability assay; type: functional; settings: Homo sapiens
Breast carcinoma cell [3] = test: Cytotoxicity against patient derived inflammatory breast cancer cell spheroids assessed as increase in spheroid dissolution at 2.5 uM incubated for 24 hrs by bright field microscopic based Spheroids MARY-X assay; type: functional, Homo sapiens
How it was run: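 MARY-X spheroids (40–100 μm) grown in MEM + 10% heat-inactivated FBS, penicillin/streptomycin, 37 °C, 5% CO2. Plated at 30–50 spheroids/well and exposed in replicates to 2.5 μM or DMSO vehicle for 24 h. Brightfield imaging scored deviation from the well-circumscribed spheroid edge, graded as no, low, moderate or complete response.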

Breast carcinoma cell [4] = test: Cytotoxicity against patient derived inflammatory breast cancer cell spheroids assessed as increase in spheroid dissolution incubated for 24 hrs by bright field microscopic based Spheroids MARY-X assay; type: functional; settings: Homo sapiens
How it was run: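 MARY-X spheroids (40–100 μm; MEM, 10% heat-inactivated FBS, antibiotics, 37 °C, 5% CO2) were seeded at 30–50/well. Treated in replicates for 24 h with nine concentrations, 0.25–2.25 μM in 0.25 μM steps made by serial dilution, or DMSO. ImageJ circularity from brightfield images gave dose-response curves, from which IC50 was fitted.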

Breast carcinoma cell [5] = test: Induction of apoptosis in patient derived inflammatory breast cancer cell spheroids assessed as increase in pyknotic nuclei at 2.5 uM incubated for 3 hrs by DAPI staining based fluorescence microscopic analysis; type: functional; settings: Homo sapiens
How it was run: (§1)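 Spheroids were embedded in Matrigel plugs (Matrigel:spheroids in medium 2:1) on coverslips and set for 30 min at 37 °C. They were exposed to 2.5 μM or DMSO for 3 h, with brightfield checks of edge loss. Plugs were fixed in 4% PFA 30 min RT, permeabilized with 2% Triton X-100 15 min, and blocked with 3% goat serum 30 min. Staining used Alexa488 anti-Ki67 (1:10) and anti-cPARP (1:100), 4 °C 24 h, then Cy5 anti-rabbit (4 µg/ml), 4 °C 24 h, and DAPI mountant. ApoTome z-stack fluorescence imaging followed.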

Breast carcinoma cell [6] = test: Induction of apoptosis in patient derived inflammatory breast cancer cell spheroids assessed as increase in loss of well-circumscribed spheroid edge at 2.5 uM incubated for 3 hrs by bright field microscopic analysis; type: functional, cell-based; settings: Homo sapiens; how it was run: as §1
Breast carcinoma cell [7] = test: Antiproliferative activity against patient derived inflammatory breast cancer cell spheroids assessed as reduction in cell viability at 2.5 uM incubated for 3 hrs by ki-67 staining based fluorescence microscopic analysis; type: functional; settings: Homo sapiens; how it was run: as §1
Breast carcinoma cell [8] = test: Induction of apoptosis in patient derived inflammatory breast cancer cell spheroids assessed as localization of cleaved PARP at 2.5 uM incubated for 3 hrs by c-PARP staining based fluorescence microscopic analysis; type: functional; settings: Homo sapiens; how it was run: as §1

SMILES | Activity (Breast carcinoma cell [3]) [%] | IC50 (Breast carcinoma cell [4]) [nM] | Activity (Breast carcinoma cell [3]; Homo sapiens) | further results
CC(C)=CCC[C@]1(C)C=Cc2c(O)c3c(c(CC=C(C)C)c2O1)O[C@]12C(=C[C@@H]4C[C@H]1C(C)(C)O[C@@]2(C/C=C(/C)C(=O)O)C4=O)C3=O [GAMBOGIC ACID] | – | – | – | Ratio IC50 (Breast carcinoma cell [1]): 20; IC50 (Breast carcinoma cell [2]): 420 nM
COCOc1cc(O)c2c(c1)OC13C(=CC4CC1C(C)(C)OC3(CC=C(C)C)C4=O)C2=O (centres undefined) | 100 | 380 | – | Activity (Breast carcinoma cell [5]): Active; Activity (Breast carcinoma cell [6]): Active; Activity (Breast carcinoma cell [7]): Active; Activity (Breast carcinoma cell [8]): Active
CC(C)=CCC12OC(C)(C)C3CC4(Oc5cc(F)cc(F)c5C(=O)C4=CC31)C2=O (centres undefined) | 100 | 890 | – | –
COCCOCCOCCOc1cc(OCCOCCOCCOC)c2c(c1)OC13C(=CC4CC1C(C)(C)OC3(CC=C(C)C)C4=O)C2=O (centres undefined) | – | – | Active | –
COCCOCCOCCOc1ccc2c(c1)OC13C(=CC4CC1C(C)(C)OC3(CC=C(C)C)C4=O)C2=O (centres undefined) | – | – | Active | –
CC(C)=CCC12OC(C)(C)C3CC(C=C4C(=O)c5c(F)cc(F)cc5OC431)C2=O (centres undefined) | 100 | 1120 | – | Activity (Breast carcinoma cell [5]): Active; Activity (Breast carcinoma cell [6]): Active; Activity (Breast carcinoma cell [7]): Active; Activity (Breast carcinoma cell [8]): Active
COCCOCCOCCOc1cccc2c1C(=O)C1=CC3CC4C(C)(C)OC(CC=C(C)C)(C3=O)C14O2 (centres undefined) | – | – | Active | –
CC(C)=CCC12OC(C)(C)C3CC(C=C4C(=O)c5c(O)cc(O)cc5OC431)C2=O (centres undefined) | – | – | inactive | –
CC(C)=CCC12OC(C)(C)C3CC(C=C4C(=O)c5ccccc5OC431)C2=O (centres undefined) | 100 | 630 | – | –
CC(C)=CCC12OC(C)(C)C3CC(C=C4C(=O)c5c(O)cccc5OC431)C2=O (centres undefined) | 100 | 510 | – | Activity (Breast carcinoma cell [5]): Active; Activity (Breast carcinoma cell [6]): Active; Activity (Breast carcinoma cell [7]): Active; Activity (Breast carcinoma cell [8]): Active; IC50 (Breast carcinoma cell [2]): 660 nM
CC(C)=CCC12OC(C)(C)C3CC(C=C4C(=O)c5ccc(O)cc5OC431)C2=O (centres undefined) | – | – | inactive | –
CC(C)=CCC12OC(C)(C)C3CC(C=C4C(=O)C5=C(OC431)C(=O)C=CC5=O)C2=O (centres undefined) | – | – | inactive | –
COCCOCCOCCOc1cc(O)c2c(c1)OC13C(=CC4CC1C(C)(C)OC3(CC=C(C)C)C4=O)C2=O (centres undefined) | – | – | Active | –
CC(=O)O[C@H]1C(=O)[C@@]2(C)[C@H]([C@H](OC(=O)c3ccccc3)[C@]3(O)C[C@H](OC(=O)[C@H](O)[C@@H](NC(=O)c4ccccc4)c4ccccc4)C(C)=C1C3(C)C)[C@]1(OC(C)=O)CO[C@@H]1C[C@@H]2O [PACLITAXEL] | – | – | – | IC50 (Breast carcinoma cell [2]): 7800 nM
COc1ccc(OC)c2c1OC13C(=CC4CC1C(C)(C)OC3(CC=C(C)C)C4=O)C2=O (centres undefined) | – | – | inactive | –
